Holding throughout (type): cell-based
The test system of one assay is KB. Put plainly: Cytotoxicity against human KB cells after 48 hrs by MTT assay. In outline:
(§1)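 KB and KB-C2 cells grown in DMEM with 10% FBS, with KB-C2 maintained with 2 µg/mL colchicine. 5 × 10^3 cells/well were preincubated 24 h, then exposed 48 h at 37 °C, 5% CO2 to graded concentrations (DMSO final <0.5%). MTT read-out. IC50 was the concentration giving 50% of vehicle-control absorbance. Mean ± SE of 3–4 experiments.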
On the technique in general: Tetrazolium dyes change colour on reduction, which living cells bring about.

The nature of assay [1]: Cytotoxicity against human colchicine-resistant KBC2 cells after 48 hrs by MTT assay. Particulars: KB-C2, 48 h. In outline: as §1
A short description of assay [2]: Cytotoxicity against human colchicine-resistant KBC2 cells in presence of 2.5 uM colchicine after 48 hrs by MTT assay. Particulars: KB-C2, 48 h. In outline: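 Colchicine-resistant KB-C2 cells, maintained in DMEM/10% FBS with 2 µg/mL colchicine. Seeded at 5 × 10^3 cells/well, preincubated 24 h, then given graded test concentrations (DMSO final <0.5%) together with 2.5 µM colchicine for 48 h at 37 °C, 5% CO2. MTT read-out. IC50 was 50% of vehicle-control absorbance. Mean ± SE, 3–4 experiments.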

A further assay relates to K562. Nature of the assay: Cytotoxicity against human K562 cells after 48 hrs by MTT assay. To be noted: K562, 48 h. An outline of the steps:
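K562 leukemia cells, 1 × 10^4 cells/well in medium with 10% FBS, preincubated 24 h. Test samples were then added at various concentrations (DMSO final <0.5%) for 48 h at 37 °C, 5% CO2. MTT assay. IC50 was 50% absorbance relative to vehicle controls. Mean ± SE from 3–4 experiments.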

The nature of assay [3]: Cytotoxicity against human doxorubicin-resistant K562/Adr cells after 48 hrs by MTT assay. An outline of the steps: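 Doxorubicin-resistant K562/Adr cells, maintained in RPMI1640/10% FBS containing 0.5 µM doxorubicin. Seeded at 1 × 10^4 cells/well, preincubated 24 h, then incubated 48 h at 37 °C, 5% CO2 with graded test concentrations (DMSO final <0.5%). MTT read-out. IC50 was 50% of vehicle-control absorbance. Mean ± SE, 3–4 experiments.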

Assay [4] in a line: Cytotoxicity against human doxorubicin-resistant K562/Adr cells in presence of 1 uM doxorubicin after 48 hrs by MTT assay.
For the next assay, the system named is MCF7. Put plainly: Cytotoxicity against human MCF7 cells after 48 hrs by MTT assay. To be noted: MCF7, 48 h. An outline of the steps: (§2)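 MCF7 or COLO205 cells in RPMI1640 with 10% FBS, seeded at 5 × 10^3 cells and preincubated 24 h. Graded concentrations (DMSO final <0.5%) were then applied for 48 h at 37 °C, 5% CO2. Proliferation read by MTT. IC50 was the concentration halving absorbance versus vehicle-treated controls. Mean ± SE of 3–4 experiments.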

The test system of another assay is COLO 205. Put plainly: Cytotoxicity against human COLON205 cells after 48 hrs by MTT assay. Particulars: COLO 205, 48 h. In outline: as §2

Where only a bound is given, the exact number is not on record here.

By IC50 is commonly meant the concentration at which inhibition is half-maximal. For `C=C1CC[C@]2(C)CC[C@]3(C)[C@H](CC[C@@H]4[C@@](C)(CCC(=O)O)[C@H](C(=C)C)CC[C@]43C)[C@@H]2[C@H]1C`, the IC50 (in the assay with KB; in assay [1]; in assay [2]; with K562; in assay [3]; in assay [4]) was over 100 µM each time. In addition, the IC50 in the assay on MCF7 and in the assay with COLO 205 was over 100 µM in each case.
In the case of `CC(C)(O)[C@H]1CC[C@@](C)([C@H]2CC[C@]3(C)[C@@H]2CC[C@@H]2[C@@]4(C)CC[C@@H](O)C(C)(C)[C@@H]4CC[C@]23C)O1`, the IC50 in the assay with KB is 43.4 µM; in assay [1] it was 55.3 µM; in assay [2], 28.6 µM; with K562 it was 48.5 µM; in assay [3] it was 73.9 µM; in assay [4], 45.2 µM. In the assay on MCF7, this molecule came in with an IC50 of 57.9 µM.
Regarding `C=C(C)[C@@H]1CC[C@]2(C(=O)O)CC[C@]3(C)[C@H](CC[C@@H]4[C@@]5(C)CCC(=O)C(C)(C)[C@@H]5CC[C@]43C)[C@@H]12` [BETUNOLIC ACID], the IC50 turned out to be 3.8 µM in the assay with KB; 2.3 µM in assay [1]; 0.64 µM in assay [2]; 16.1 µM in the assay on K562; 73.5 µM in assay [3]; 48.4 µM in assay [4]. Further, the IC50 with MCF7 is 49 µM; in the assay with COLO 205, 36.8 µM.
Turning to `CC(C)(O)[C@H]1CC[C@@]2(C)C1CC[C@]1(C)[C@@H]2CC[C@@H]2[C@@]3(C)CCC(=O)C(C)(C)[C@@H]3CC[C@]21C` (stereo not given in full) [HYDROXYHOPANONE], the IC50 (with KB; in assay [1]; in assay [2]; in the assay with K562; in assay [3]; in assay [4]) was over 100 µM in each case. Moreover, the 50% inhibitory concentration (IC50) in the assay with MCF7 is over 100 µM; in the assay on COLO 205 it was 77.1 µM.
Consider `CC(=O)O[C@@H]1C[C@@H]2[C@@]3(C)CC[C@@H](OC(=O)CC(=O)O)C(C)(C)[C@@H]3CC[C@@]2(C)[C@]2(C)CC[C@H]([C@]3(C)CC[C@H](C(C)(C)O)O3)[C@@H]12` [PAPYRIFERIC ACID], for which the IC50 in the assay on KB turned out to be 47.8 µM; in assay [1], 66 µM; in assay [2] it was 60.1 µM; in the assay with K562 it was 47.6 µM; in assay [3] it was 42.5 µM; in assay [4] it was 34.5 µM. For the same molecule, the IC50 came to 71.7 µM with MCF7 and 52.2 µM in the assay on COLO 205.
In the case of `COC(=O)CC(=O)O[C@@H]1CC[C@]2(C)[C@H]3CC[C@@H]4[C@@H]([C@]5(C)CCC(=O)O5)CC[C@@]4(C)[C@]3(C)CC[C@H]2C1(C)C`, the IC50 came out at 58 µM in the assay with KB; 30.4 µM in assay [1]; 3.3 µM in assay [2]; 47.2 µM with K562; 56.1 µM in assay [3]; 26.5 µM in assay [4]. Moreover, the IC50 with MCF7 and in the assay with COLO 205 was over 100 µM throughout.
Take `CC(=O)O[C@@H]1CC[C@]2(C)[C@H]3CC[C@@H]4[C@@H]([C@]5(C)CC[C@H](C(C)(C)O)O5)CC[C@@]4(C)[C@]3(C)CC[C@H]2C1(C)C`: the IC50 was 44.8 µM with KB; 89.6 µM in assay [1]; 43.6 µM in assay [2]; 41.6 µM with K562; 50.5 µM in assay [3]; 68.3 µM in assay [4]. Besides, the IC50 with MCF7 came to 47.5 µM; in the assay with COLO 205, 54.2 µM.
For `CC(C)(O)[C@@H]1CC[C@@](C)([C@H]2CC[C@]3(C)[C@@H]2CC[C@@H]2[C@@]4(C)CCC(=O)C(C)(C)[C@@H]4CC[C@]23C)O1` [CABRALEONE], the IC50 was over 100 µM in the assay on KB; over 100 µM in assay [1]; 62.4 µM in assay [2]; over 100 µM in the assay with K562; over 100 µM in assay [3]; over 100 µM in assay [4]. In addition, the IC50 in the assay with MCF7 and with COLO 205 was over 100 µM each time.
`C=C(C)[C@@H](O)CC[C@](C)(O)[C@H]1CC[C@]2(C)[C@@H]1CC[C@@H]1[C@@]3(C)CCC(=O)C(C)(C)[C@@H]3CC[C@]12C`: the IC50 in the assay on KB is 70.2 µM; in assay [1], 78.5 µM; in assay [2], 29.8 µM; in the assay on K562, 40.2 µM; in assay [3], 35.9 µM; in assay [4], 50.4 µM. Also, the figures for the IC50 with MCF7 and in the assay with COLO 205 were 73.1 µM and 58.8 µM, respectively.
Regarding `C=C(C)[C@@H]1CC[C@]2(C)[C@H](CCC3=C4CC(C)(C)CC[C@]4(C)CC[C@]32C)[C@@]1(C)CCC(=O)O`, the IC50 in the assay on KB amounted to 27.5 µM; in assay [1], 58 µM; in assay [2], 36.3 µM; in the assay with K562, 28 µM; in assay [3] it was 25.9 µM; in assay [4], 24.8 µM. The IC50 with MCF7 turned out to be 37.4 µM; in the assay on COLO 205, 38.1 µM.
Take `CC(=O)O[C@@H]1C[C@@H]2[C@@]3(C)CC[C@@H](O)C(C)(C)[C@@H]3CC[C@@]2(C)[C@]2(C)CC[C@H]([C@]3(C)CC[C@H](C(C)(C)O)O3)[C@@H]12`: the IC50 with KB worked out at 36.5 µM; in assay [1], 25.7 µM; in assay [2], 3.5 µM; in the assay on K562, 27.5 µM; in assay [3], 15.4 µM; in assay [4] it was 15.3 µM. Further, the IC50 with MCF7 was determined as 34.2 µM; with COLO 205, 36.7 µM.
Take `CC1(C)C(=O)CC[C@]2(C)[C@H]3CC[C@@H]4[C@@H]([C@]5(C)CCC(=O)O5)CC[C@@]4(C)[C@]3(C)CC[C@@H]12` [CABRALELACTONE]: the IC50 with KB is 63.5 µM; in assay [1] it was over 100 µM; in assay [2], 28.5 µM; in the assay with K562, over 100 µM; in assay [3] it was over 100 µM; in assay [4], over 100 µM. For the same molecule, the figures for the IC50 in the assay on MCF7 and in the assay with COLO 205 were 97.9 µM and over 100 µM, respectively.
Regarding `C=C(C)[C@@H]1CC[C@]2(C)[C@H](CC[C@@H]3[C@@H]([C@]4(C)CC[C@H](C(C)(C)O)O4)CC[C@]32C)[C@@]1(C)CCC(=O)OC` [METHYL SHOREATE], the IC50 with KB worked out at 66.6 µM; in assay [1] it was 93.5 µM; in assay [2] it was 20.1 µM; in the assay with K562 it was 45.3 µM; in assay [3] it was 50.9 µM; in assay [4], 47.1 µM. Besides, the values for the IC50 with MCF7 and with COLO 205 were 59.7 µM and 67.7 µM, respectively.
As to `CC(C)=CCC[C@](C)(O)[C@H]1CC[C@]2(C)[C@@H]1CC[C@@H]1[C@@]3(C)CCC(=O)C(C)(C)[C@@H]3CC[C@]12C` [DIPTEROCARPOL], the IC50 with KB was over 100 µM; in assay [1] it was over 100 µM; in assay [2] it was 38.2 µM; in the assay with K562, over 100 µM; in assay [3] it was over 100 µM; in assay [4], over 100 µM. For the same molecule, the half-inhibitory concentration (IC50) in the assay with MCF7 and in the assay with COLO 205 was over 100 µM in each case.
Turning to `CC(C)(O)[C@H]1CC[C@@](C)([C@H]2CC[C@]3(C)[C@@H]2CC[C@@H]2[C@@]4(C)CCC(=O)C(C)(C)[C@@H]4CC[C@]23C)O1` [OCOTILLONE], the IC50 in the assay on KB was over 100 µM; in assay [1], over 100 µM; in assay [2], 64.2 µM; in the assay with K562 it was over 100 µM; in assay [3], over 100 µM; in assay [4], over 100 µM. The IC50 in the assay on MCF7 and with COLO 205 was over 100 µM each time.
For `CC(C)(O)[C@H]1CC[C@@](C)([C@H]2CC[C@]3(C)[C@@H]2CC[C@@H]2[C@@]4(C)CC[C@@H](OC(=O)CC(=O)O)C(C)(C)[C@@H]4CC[C@]23C)O1`, the IC50 is 60.8 µM in the assay on KB; 69.6 µM in assay [1]; 65.5 µM in assay [2]; 57.5 µM with K562; 47.2 µM in assay [3]; 42.5 µM in assay [4]. Further, the IC50 amounted to 64.1 µM with MCF7 and 55.6 µM in the assay on COLO 205.
Take `COC(=O)CC(=O)O[C@@H]1CC[C@]2(C)[C@H]3CC[C@@H]4[C@@H]([C@]5(C)CC[C@H](C(C)(C)O)O5)CC[C@@]4(C)[C@]3(C)CC[C@H]2C1(C)C`: the IC50 with KB stood at 64.2 µM; in assay [1] it was 87 µM; in assay [2], 13.6 µM; with K562 it was 35.4 µM; in assay [3], 31.1 µM; in assay [4] it was 41.1 µM. Further, the IC50 in the assay with MCF7 is 63.6 µM; in the assay on COLO 205 it was 57.2 µM.

The values are drawn from ChEMBL document CHEMBL1142121, “Triterpenoids from the floral spikes of Betula platyphylla var. japonica and their reversing activity against multidrug-resistant cancer cells” (J Nat Prod, 2007).
